Measured values: ChEMBL document CHEMBL1123045, “Synthesis of high specific activity [75Br]- and [77Br]bromperidol and tissue distribution studies in the rat” (J Med Chem, 1985)

Legend:
Rattus norvegicus [1] = test: Distribution in rat liver 15 min after intravenous administration, injected dose/gm; format: ADME, organism-based; details: in vivo, 0.25 h
Procedure, shortened: (§1)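 [77Br]Bromperidol at high specific activity (50-100 µCi in 0.1 mL 0.9% NaCl, pH 3) given into the femoral vein of 300-320-g female Sprague-Dawley rats under light ether anesthesia. At each time point, groups of five were decapitated after cardiac-puncture blood sampling. Organs were dissected, blotted, weighed and gamma-counted against an injectate standard. Values are % injected dose/g, mean ± SD, n=5.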

Rattus norvegicus [2] = test: Distribution in rat liver 1 hr after intravenous administration, injected dose/gm; format: ADME, organism-based; details: in vivo; procedure, shortened: as §1
Rattus norvegicus [3] = test: Distribution in rat muscle 30 min after intravenous administration, injected dose/gm; format: ADME, organism-based, Muscle tissue; details: in vivo, 0.5 h
Procedure, shortened: (§2)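 Female Sprague-Dawley rats (300-320 g) under light ether anesthesia received a single injection of [77Br]-labeled tracer (50-100 µCi in 0.1 mL 0.9% NaCl, pH 3) into the femoral vein. Groups of five were decapitated at set times after a cardiac-puncture blood sample. Organs were dissected, blotted and weighed, and counted in a NaI(Tl) well γ-counter. Values are %ID/g against an injectate standard, mean ± SD (n=5).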

Rattus norvegicus [4] = test: Distribution in rat muscle 4 hr after intravenous administration, injected dose/gm; format: ADME, organism-based, Muscle tissue; details: in vivo; procedure, shortened: as §2
Rattus norvegicus [5] = test: Distribution in rat muscle 5 min after intravenous administration, injected dose/gm; format: ADME, organism-based, Muscle tissue; details: in vivo; procedure, shortened: as §2
Rattus norvegicus [6] = test: Distribution in rat muscle 6 hr after intravenous administration, injected dose/gm; format: ADME, organism-based, Muscle tissue; details: in vivo; procedure, shortened: as §2
Rattus norvegicus [7] = test: Distribution in rat muscle 8 hr after intravenous administration, injected dose/gm; format: ADME, organism-based, Muscle tissue; details: in vivo; procedure, shortened: as §2
Rattus norvegicus [8] = test: Distribution in rat pancreas 15 min after intravenous administration, injected dose/gm; format: ADME, organism-based; details: in vivo, 0.25 h; procedure, shortened: as §2
Rattus norvegicus [9] = test: Distribution in rat pancreas 1 hr after intravenous administration, injected dose/gm; format: ADME, organism-based; details: in vivo; procedure, shortened: as §2
Rattus norvegicus [10] = test: Distribution in rat pancreas 2 hr after intravenous administration, injected dose/gm; format: ADME, organism-based; details: in vivo; procedure, shortened: as §2
Rattus norvegicus [11] = test: Distribution in rat pancreas 30 min after intravenous administration, injected dose/gm; format: ADME, organism-based; details: in vivo, 0.5 h; procedure, shortened: as §2
Rattus norvegicus [12] = test: Distribution in rat pancreas 4 hr after intravenous administration, injected dose/gm; format: ADME, organism-based; details: in vivo; procedure, shortened: as §2
Rattus norvegicus [13] = test: Distribution in rat pancreas 5 min after intravenous administration, injected dose/gm; format: ADME, organism-based; details: in vivo; procedure, shortened: as §2
Rattus norvegicus [14] = test: Distribution in rat pancreas 6 hr after intravenous administration, injected dose/gm; format: ADME, organism-based; details: in vivo; procedure, shortened: as §2
Rattus norvegicus [15] = test: Distribution in rat pancreas 8 hr after intravenous administration, injected dose/gm; format: ADME, organism-based; details: in vivo; procedure, shortened: as §2
Rattus norvegicus [16] = test: Distribution in rat heart 4 hr after intravenous administration, injected dose/gm; format: ADME, organism-based; details: in vivo; procedure, shortened: as §1
Rattus norvegicus [17] = test: Distribution in rat heart 5 min after intravenous administration, injected dose/gm; format: ADME, organism-based; details: in vivo; procedure, shortened: as §1
Rattus norvegicus [18] = test: Distribution in rat heart 6 hr after intravenous administration, injected dose/gm; format: ADME, organism-based; details: in vivo; procedure, shortened: as §1
Rattus norvegicus [19] = test: Distribution in rat heart 8 hr after intravenous administration, injected dose/gm; format: ADME, organism-based; details: in vivo; procedure, shortened: as §1
Rattus norvegicus [20] = test: Distribution in rat intestine 15 min after intravenous administration, injected dose/gm; format: ADME, organism-based; details: in vivo, 0.25 h; procedure, shortened: as §1
Rattus norvegicus [21] = test: Distribution in rat intestine 1 hr after intravenous administration, injected dose/gm; format: ADME, organism-based; details: in vivo; procedure, shortened: as §1
Rattus norvegicus [22] = test: Distribution in rat intestine 2 hr after intravenous administration, injected dose/gm; format: ADME, organism-based; details: in vivo; procedure, shortened: as §1
Rattus norvegicus [23] = test: Distribution in rat intestine 30 min after intravenous administration, injected dose/gm; format: ADME, organism-based; details: in vivo, 0.5 h; procedure, shortened: as §1
Rattus norvegicus [24] = test: Distribution in rat intestine 5 min after intravenous administration, injected dose/gm; format: ADME, organism-based; details: in vivo; procedure, shortened: as §1
Rattus norvegicus [25] = test: Distribution in rat intestine 6 hr after intravenous administration, injected dose/gm; format: ADME, organism-based; details: in vivo; procedure, shortened: as §1
Rattus norvegicus [26] = test: Distribution in rat intestine 8 hr after intravenous administration, injected dose/gm; format: ADME, organism-based; details: in vivo; procedure, shortened: as §1
Rattus norvegicus [27] = test: Distribution in rat kidney, 15 min after intravenous administration, injected dose/gm; format: ADME, organism-based; details: in vivo, 0.25 h; procedure, shortened: as §1
Rattus norvegicus [28] = test: Distribution in rat kidney, 1 hr after intravenous administration, injected dose/gm; format: ADME, organism-based; details: in vivo; procedure, shortened: as §1
Rattus norvegicus [29] = test: Distribution in rat kidney, 2 hr after intravenous administration, injected dose/gm; format: ADME, organism-based; details: in vivo; procedure, shortened: as §1
Rattus norvegicus [30] = test: Distribution in rat kidney, 30 min after intravenous administration, injected dose/gm; format: ADME, organism-based; details: in vivo, 0.5 h; procedure, shortened: as §1
Rattus norvegicus [31] = test: Distribution in rat kidney, 4 hr after intravenous administration, injected dose/gm; format: ADME, organism-based; details: in vivo; procedure, shortened: as §1
Rattus norvegicus [32] = test: Distribution in rat kidney, 5 min after intravenous administration, injected dose/gm; format: ADME, organism-based; details: in vivo; procedure, shortened: as §1
Rattus norvegicus [33] = test: Distribution in rat kidney, 6 hr after intravenous administration, injected dose/gm; format: ADME, organism-based; details: in vivo; procedure, shortened: as §1
Rattus norvegicus [34] = test: Distribution in blood of rat, 8 hr after intravenous administration, injected dose/gm; format: ADME, organism-based; details: in vivo; procedure, shortened: as §1
Rattus norvegicus [35] = test: Distribution in brain of rat, 15 min after intravenous administered, injected dose/gm; format: ADME, organism-based; details: in vivo, 0.25 h; procedure, shortened: as §1
Rattus norvegicus [36] = test: Distribution in brain of rat, 1 hr after intravenous administered, injected dose/gm; format: ADME, organism-based; details: in vivo; procedure, shortened: as §1
Rattus norvegicus [37] = test: Distribution in brain of rat, 2 hr after intravenous administered, injected dose/gm; format: ADME, organism-based; details: in vivo; procedure, shortened: as §1
Rattus norvegicus [38] = test: Distribution in brain of rat, 30 min after intravenous administered, injected dose/gm; format: ADME, organism-based; details: in vivo, 0.5 h; procedure, shortened: as §1
Rattus norvegicus [39] = test: Distribution in brain of rat, 4 hr after intravenous administered, injected dose/gm; format: ADME, organism-based; details: in vivo; procedure, shortened: as §1
Rattus norvegicus [40] = test: Distribution in brain of rat, 5 min after intravenous administered, injected dose/gm; format: ADME, organism-based; details: in vivo; procedure, shortened: as §1
Rattus norvegicus [41] = test: Distribution in brain of rat, 8 hr after intravenous administered, injected dose/gm; format: ADME, organism-based; details: in vivo; procedure, shortened: as §1
Rattus norvegicus [42] = test: Distribution in rat fat 15 min after intravenous administration, injected dose/gm; format: ADME, organism-based, Adipose tissue; details: in vivo, 0.25 h; procedure, shortened: as §1
Rattus norvegicus [43] = test: Distribution in rat fat 1 hr after intravenous administration, injected dose/gm; format: ADME, organism-based, Adipose tissue; details: in vivo; procedure, shortened: as §1
Rattus norvegicus [44] = test: Distribution in rat fat 2 hr after intravenous administration, injected dose/gm; format: ADME, organism-based, Adipose tissue; details: in vivo; procedure, shortened: as §1
Rattus norvegicus [45] = test: Distribution in rat fat 30 min after intravenous administration, injected dose/gm; format: ADME, organism-based, Adipose tissue; details: in vivo, 0.5 h; procedure, shortened: as §1
Rattus norvegicus [46] = test: Distribution in rat fat 5 min after intravenous administration, injected dose/gm; format: ADME, organism-based, Adipose tissue; details: in vivo; procedure, shortened: as §1
Rattus norvegicus [47] = test: Distribution in rat fat 6 hr after intravenous administration, injected dose/gm; format: ADME, organism-based, Adipose tissue; details: in vivo; procedure, shortened: as §1
Rattus norvegicus [48] = test: Distribution in rat fat 8 hr after intravenous administration, injected dose/gm; format: ADME, organism-based, Adipose tissue; details: in vivo; procedure, shortened: as §1
Rattus norvegicus [49] = test: Distribution in rat heart 15 min after intravenous administration, injected dose/gm; format: ADME, organism-based; details: in vivo, 0.25 h; procedure, shortened: as §1
Rattus norvegicus [50] = test: Distribution in rat heart 1 hr after intravenous administration, injected dose/gm; format: ADME, organism-based; details: in vivo; procedure, shortened: as §1

Q: Which Distribution (Rattus norvegicus [1]) does the source give for `O=C(CCCN1CCC(O)(c2ccc(Br)cc2)CC1)c1ccc(F)cc1` [BROMPERIDOL] here?
A: 2.19%

Q: What about the Distribution (Rattus norvegicus [2]) of the same compound?
A: 2.99%

Q: And the Distribution (Rattus norvegicus [3])?
A: 0.23%

Q: What about the Distribution (Rattus norvegicus [4]) of the same compound?
A: 0.12%

Q: And the Distribution (Rattus norvegicus [5])?
A: 0.32%

Q: And the Distribution (Rattus norvegicus [6])?
A: 0.13%

Q: And the Distribution (Rattus norvegicus [7])?
A: 0.1%

Q: What about the Distribution (Rattus norvegicus [8]) of the same compound?
A: 4.72%

Q: What about the Distribution (Rattus norvegicus [9]) of the same compound?
A: 4.23%

Q: And the Distribution (Rattus norvegicus [10])?
A: 3.76%

Q: What about the Distribution (Rattus norvegicus [11]) of the same compound?
A: 5.2%

Q: What about the Distribution (Rattus norvegicus [12]) of the same compound?
A: 3.51%

Q: What about the Distribution (Rattus norvegicus [13]) of the same compound?
A: 3.16%

Q: And the Distribution (Rattus norvegicus [14])?
A: 2.83%

Q: What about the Distribution (Rattus norvegicus [15]) of the same compound?
A: 2.05%

Q: And the Distribution (Rattus norvegicus [16])?
A: 0.36%

Q: What about the Distribution (Rattus norvegicus [17]) of the same compound?
A: 2.29%

Q: And the Distribution (Rattus norvegicus [18])?
A: 0.39%

Q: And the Distribution (Rattus norvegicus [19])?
A: 0.3%

Q: What about the Distribution (Rattus norvegicus [20]) of the same compound?
A: 0.91%

Q: What about the Distribution (Rattus norvegicus [21]) of the same compound?
A: 0.89%

Q: And the Distribution (Rattus norvegicus [22])?
A: 0.82%

Q: What about the Distribution (Rattus norvegicus [23]) of the same compound?
A: 0.83%

Q: What about the Distribution (Rattus norvegicus [24]) of the same compound?
A: 0.39%

Q: What about the Distribution (Rattus norvegicus [25]) of the same compound?
A: 0.98%

Q: And the Distribution (Rattus norvegicus [26])?
A: 0.85%

Q: What about the Distribution (Rattus norvegicus [27]) of the same compound?
A: 4.69%

Q: And the Distribution (Rattus norvegicus [28])?
A: 4.11%

Q: And the Distribution (Rattus norvegicus [29])?
A: 2.93%

Q: What about the Distribution (Rattus norvegicus [30]) of the same compound?
A: 5.01%

Q: What about the Distribution (Rattus norvegicus [31]) of the same compound?
A: 1.95%

Q: What about the Distribution (Rattus norvegicus [32]) of the same compound?
A: 4.96%

Q: And the Distribution (Rattus norvegicus [33])?
A: 1.93%

Q: And the Distribution (Rattus norvegicus [34])?
A: 0.02%

Q: And the Distribution (Rattus norvegicus [35])?
A: 3.04%

Q: And the Distribution (Rattus norvegicus [36])?
A: 2.48%

Q: What about the Distribution (Rattus norvegicus [37]) of the same compound?
A: 1.85%

Q: And the Distribution (Rattus norvegicus [38])?
A: 2.82%

Q: And the Distribution (Rattus norvegicus [39])?
A: 1.61%

Q: And the Distribution (Rattus norvegicus [40])?
A: 2.26%

Q: And the Distribution (Rattus norvegicus [41])?
A: 1.29%

Q: And the Distribution (Rattus norvegicus [42])?
A: 0.16%

Q: And the Distribution (Rattus norvegicus [43])?
A: 0.22%

Q: What about the Distribution (Rattus norvegicus [44]) of the same compound?
A: 0.18%

Q: What about the Distribution (Rattus norvegicus [45]) of the same compound?
A: 0.2%

Q: What about the Distribution (Rattus norvegicus [46]) of the same compound?
A: 0.05%

Q: What about the Distribution (Rattus norvegicus [47]) of the same compound?
A: 0.19%

Q: And the Distribution (Rattus norvegicus [48])?
A: 0.18%

Q: And the Distribution (Rattus norvegicus [49])?
A: 1.37%

Q: And the Distribution (Rattus norvegicus [50])?
A: 0.55%
